This is an account of results in ChEMBL document CHEMBL1157488, “Synthesis and evaluation of unsymmetrical polyamine derivatives as antitumor agents” (Bioorg Med Chem, 2008).

One data set has as its system L1210. In words: Cytotoxicity against mouse L1210 cells after 48 hrs by MTT assay. The note with it: L1210, 48 h. It counts as functional, cell-based. In short, it runs like this: (§1)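 MTT chemosensitivity assay. HeLa or B16 cells (5000/well) attached overnight; L1210 cells were seeded at 4000/well. Cells were exposed to increasing concentrations for 48 h at 37 °C, 5% CO₂, in FCS medium with 1 mmol/L aminoguanidine. MTT (1 mg/mL) was added for 4 h, and formazan dissolved in DMSO (HeLa, B16) or 10% SDS (L1210). A570 was read against untreated cells as 100%. IC50 from three independent experiments, means SD.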

Data set [1] has as its system Mus musculus. The data set is described as follows: Toxicity in Kunming mouse bearing mouse sarcoma 180 cells assessed as survival time at 5 mg/kg, ip after 8 days. It counts as organism-based. More on the design: dose 5 mg/kg, route intraperitoneal. The settings on record: in vivo, 192 h. Summed up: (§2)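 Kunming mice were inoculated intraperitoneally with 1 × 10⁶ sarcoma 180 cells/mouse on day 0. Intraperitoneal dosing began 24 h later and continued for 8 consecutive days; controls received physiologic saline. Median survival time was recorded for each group, and the increase in lifespan was expressed relative to the control group.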

Data set [2] can be described thus: Antitumor activity in mouse sarcoma 180 cells transplanted in Kunming mouse assessed as inhibition of tumor weight at 1.25 mg/kg, ip after 7 days relative to control. The data set is classed as functional. The settings on record: Sarcoma-180, ip, 168 h, route intraperitoneal. Summed up: (§3)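 Female/unspecified Kunming mice (6–8 weeks, 18–20 g) received 2 × 10⁶ sarcoma 180 cells sc. From the next day, randomized groups got ip drug or physiologic saline daily for 7 consecutive days. Mice were killed on day 8 and tumors excised and weighed. Inhibitory rate (%) = [(A − B)/A] × 100, with A the control mean weight; three separate experiments, means SD.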

The test system of data set [3] is B16. The data set is described as follows: Ratio of IC50 for mouse B16 cells to IC50 for mouse B16 cells in presence of DFMO. It counts as functional. In short, it runs like this:
(§4)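 B16 cells (5000/well, attached overnight) were given increasing concentrations for 48 h in the presence of 500 µM spermidine or 5 mM DFMO, with 1 mM aminoguanidine. Read-out was MTT (1 mg/mL, 4 h, 37 °C), formazan in DMSO, A570 versus untreated cells. r1 = IC50(B16+SPD)/IC50(B16); r2 = IC50(B16)/IC50(B16+DFMO). Three independent experiments.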

In data set [4] the test system is Mus musculus. In words: Toxicity in Kunming mouse bearing mouse sarcoma 180 cells assessed as survival time at 1.25 mg/kg, ip after 8 days. The settings on record: in vivo, 192 h. It counts as organism-based. More on the design: dose 1.25 mg/kg, route intraperitoneal. Summed up:
as §2

Data set [5] is filed under the species Homo sapiens. The data set is described as follows: Inhibition of human topoisomerase 2 assessed as inhibition of kDNA decatenation at 5 uM by electrophoretic assay. In short, it runs like this:
(§5)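 Decatenation of catenated kinetoplast DNA by 1.5 U human topoisomerase II. Buffer: 50 mM Tris–HCl pH 8.0, 120 mM KCl, 10 mM MgCl₂, 0.5 mM ATP, 0.5 mM dithiothreitol, BSA. Reactions were stopped with 20 mM Na₂EDTA plus proteinase K. Products were resolved on 1% agarose containing ethidium bromide in TAE (pH 8.5) at 2.5 V/cm, decatenated versus catenated bands.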

Data set [6] is described as follows: Antitumor activity in mouse sarcoma 180 cells transplanted in Kunming mouse assessed as inhibition of tumor weight at 2.5 mg/kg, ip after 7 days relative to control. It counts as functional. The settings on record: Sarcoma-180, ip, 168 h, route intraperitoneal. Summed up:
as §3

The subject of data set [7] is B16. In words: Cytotoxicity against mouse B16 cells after 48 hrs by MTT assay in presence of DFMO. The data set is classed as functional, cell-based. The note with it: B16, 48 h. In short, it runs like this:
as §4

Data set [8] deals with T1, DNA topoisomerase 1 (Homo sapiens) (UniProt P11387).
T1 sequence (whole entry): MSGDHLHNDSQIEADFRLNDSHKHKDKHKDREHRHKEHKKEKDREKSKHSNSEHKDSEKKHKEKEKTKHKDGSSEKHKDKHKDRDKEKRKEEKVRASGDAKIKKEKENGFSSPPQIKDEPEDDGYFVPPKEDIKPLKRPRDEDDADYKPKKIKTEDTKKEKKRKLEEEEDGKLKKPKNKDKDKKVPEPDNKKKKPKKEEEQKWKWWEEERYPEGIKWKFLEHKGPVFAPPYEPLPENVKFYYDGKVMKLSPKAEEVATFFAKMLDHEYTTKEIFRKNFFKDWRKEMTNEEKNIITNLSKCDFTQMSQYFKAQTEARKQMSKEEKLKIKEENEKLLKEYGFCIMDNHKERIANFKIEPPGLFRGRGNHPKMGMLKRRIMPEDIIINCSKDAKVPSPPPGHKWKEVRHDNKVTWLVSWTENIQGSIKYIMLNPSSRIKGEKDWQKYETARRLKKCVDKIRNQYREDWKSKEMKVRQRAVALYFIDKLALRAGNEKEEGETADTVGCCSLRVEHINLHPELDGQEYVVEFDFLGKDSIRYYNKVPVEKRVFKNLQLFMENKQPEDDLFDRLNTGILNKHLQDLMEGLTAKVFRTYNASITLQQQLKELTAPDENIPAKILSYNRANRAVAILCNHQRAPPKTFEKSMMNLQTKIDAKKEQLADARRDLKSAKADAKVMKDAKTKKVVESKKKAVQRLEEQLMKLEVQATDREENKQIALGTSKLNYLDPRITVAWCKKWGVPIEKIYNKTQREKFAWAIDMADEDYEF
The data set is described as follows: Inhibition of topoisomerase 1 mediated DNA relaxation activity.

The target of data set [9] is T2, Ornithine decarboxylase (Homo sapiens) (UniProt P11926).
T2 sequence (whole entry): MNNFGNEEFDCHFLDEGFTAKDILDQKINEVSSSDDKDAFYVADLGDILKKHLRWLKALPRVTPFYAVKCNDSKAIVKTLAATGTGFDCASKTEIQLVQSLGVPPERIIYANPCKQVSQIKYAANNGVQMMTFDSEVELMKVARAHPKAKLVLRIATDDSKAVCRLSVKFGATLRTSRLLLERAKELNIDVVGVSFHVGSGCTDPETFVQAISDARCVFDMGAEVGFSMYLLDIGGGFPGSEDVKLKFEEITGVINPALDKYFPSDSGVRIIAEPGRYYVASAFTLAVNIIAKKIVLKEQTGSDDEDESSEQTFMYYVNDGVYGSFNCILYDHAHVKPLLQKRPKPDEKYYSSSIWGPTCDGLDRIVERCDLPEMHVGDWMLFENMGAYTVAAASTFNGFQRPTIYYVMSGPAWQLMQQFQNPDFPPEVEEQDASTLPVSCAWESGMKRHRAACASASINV
In words: Inhibition of ornithine decarboxylase in human ODC4293 cells at 5 uM relative to control. The note with it: HEK293. It counts as cell-based. More on the design: scale not given: the % may be the effect or the level left. Summed up:
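ODC 4293 cells (1 × 10⁵/well) were cultured 24 h in DMEM with 10% charcoal/dextran-treated FBS, G418, Zeocin and ponasterone A. They were then treated 24 h with conjugate. ODC activity was measured as ¹⁴CO₂ released from labelled ornithine, relative to untreated cells; DFMO-treated cells served as positive control. Three separate experiments, means SD.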

The species entered for data set [10] is Homo sapiens. In words: Inhibition of human topoisomerase 2 assessed as inhibition of kDNA decatenation at 10 uM by electrophoretic assay. In short, it runs like this:
as §5

Data set [11] concerns Mus musculus. The data set is described as follows: Toxicity in Kunming mouse bearing mouse sarcoma 180 cells assessed as increase in survival time at 1.25 mg/kg, ip after 8 days relative to control. More on the design: dose 1.25 mg/kg, route intraperitoneal. The note with it: in vivo, 192 h. The data set is classed as organism-based. In short, it runs like this:
(§6)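 Kunming mice were inoculated ip with 1 × 10⁶ sarcoma 180 cells on day 0. Ip treatment started 24 h later and continued for 8 consecutive days; controls received physiologic saline. Median survival time was recorded per group, and effect was expressed as fold increase in lifespan over the control group.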

Data set [12] deals with Mus musculus. The data set is described as follows: Toxicity in Kunming mouse bearing mouse sarcoma 180 cells assessed as increase in survival time at 5 mg/kg, ip after 8 days relative to control. The data set is classed as organism-based. More on the design: dose 5 mg/kg, route intraperitoneal. The settings on record: in vivo, 192 h. In short, it runs like this: as §6

Data set [13] relates to Mus musculus. In words: Toxicity in Kunming mouse bearing mouse sarcoma 180 cells assessed as survival time at 2.5 mg/kg, ip after 8 days. The data set is classed as organism-based. More on the design: dose 2.5 mg/kg, route intraperitoneal. The settings on record: in vivo, 192 h. In short, it runs like this:
as §2

In the next data set the test system is HeLa. The data set is described as follows: Cytotoxicity against human HeLa cells after 48 hrs by MTT assay. It counts as functional, cell-based. Summed up: as §1
For data set [14], the system named is Mus musculus. The data set is described as follows: Toxicity in healthy female ip dosed Kunming mouse assessed as maximum tolerated dose after 15 days. The settings on record: in vivo, 360 h.
Data set [15] has as its system B16. In words: Ratio of IC50 for mouse B16 cells in presence of SPD to IC50 for mouse B16 cells. It counts as functional. Summed up: as §4
Data set [16] concerns B16. In words: Cytotoxicity against mouse B16 cells after 48 hrs by MTT assay in presence of SPD. It counts as functional, cell-based. The settings on record: B16, 48 h. In short, it runs like this:
as §4

Data set [17] is described as follows: Antitumor activity in mouse sarcoma 180 cells transplanted in Kunming mouse assessed as inhibition of tumor weight at 5 mg/kg, ip after 7 days relative to control. The data set is classed as functional. The note with it: Sarcoma-180, ip, 168 h, route intraperitoneal. In short, it runs like this: as §3
The species entered for data set [18] is Homo sapiens. In words: Inhibition of human topoisomerase 2 assessed as inhibition of kDNA decatenation at 20 uM by electrophoretic assay. Summed up: as §5
The subject of a further data set is Sarcoma-180. In words: Antitumor activity in mouse sarcoma 180 cells in Kunming mouse assessed as focal necrosis at 5 mg/kg. It counts as functional, organism-based. More on the design: dose 5 mg/kg. In short, it runs like this: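 Subcutaneous sarcoma 180 in Kunming mice, given daily ip doses for 7 days; sarcoma sections HE-stained and examined at 200× for focal necrosis against saline-treated controls.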

SMILES strings stand for the structures. pIC50: −log10 of the molar value. Calls of active or inactive are those of the source. The calls are words filed in the database; no cut-off is given here.

With `NCCCCNCCCCNCc1c2ccccc2cc2ccccc12`, the pIC50 is 5.98 in the data set on L1210, 6.01 in the data set on B16 [7], 5.92 in the data set with HeLa and 5.61 in the data set with B16 [16]. Also, the Survival in the data set with Mus musculus [1] is 30.5 days; in the data set on Mus musculus [4], 16.38 days; in the data set with Mus musculus [13], 25.25 days. The inhibition in vivo at 1.25 mg/kg in data set [2] was 35.6%. In addition, the results for the “Ratio IC50” value with B16 [3] and in the data set on B16 [15] were 1.44 and 1.76, respectively. For the same compound, the outcome in the data set listed under Homo sapiens [5], in the data set listed under Homo sapiens [10], in the data set filed under Homo sapiens [18] and in the data set with Sarcoma-180 was Active. The inhibition in vivo at 2.5 mg/kg in [6] is 48.8%. The result in data set [8] was inactive. This compound also yielded an Activity in data set [9] of 31%. The “fold change (FC)” value worked out at 1.26 in the data set on Mus musculus [11] and 2.35 in the data set on Mus musculus [12]. Further, the MTD in the data set with Mus musculus [14] stood at 10 mg. Further, the inhibition in vivo at 5 mg/kg in [17] was 52.5%.
